Reference: ChEMBL document CHEMBL4480436, “Lead optimization of selective tubulin inhibitors as anti-trypanosomal agents” (Bioorg Med Chem, 2019)

Experiments:
[1] = tested on: Trypanosoma brucei brucei; experiment: Inhibition of tubulin polymerization in Trypanosoma brucei brucei Lister 427 assessed as increase in non-polymerized tubulin after 12 hrs by Western blot analysis
In short: (§1)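 Trypanosomes treated with different doses (0.5% DMSO) for 12 h, washed in TDB pH 7.4 and lysed in Pipes pH 6.8/EGTA/MgCl2/0.15% Triton X-100/glycerol buffer, 4 °C, 5 min. Lysate spun 15,000 g 30 min at 4 °C: supernatant taken as non-polymerized tubulin, RIPA-resuspended pellet as polymerized. Equal cell equivalents (1.83 × 10^7) run on 10% SDS-PAGE for western blot.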

[2] = tested on: Trypanosoma brucei brucei; experiment: Antiparasitic activity against Trypanosoma brucei brucei Lister 427 assessed as reduction in parasite viability after 48 hrs by MTS assay; type: functional, organism-based; conditions: Lister 427, 48 h
In short: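 Bloodstream-form Lister 427 grown in HMI-9 with 10% FBS, 37 °C, 7.5% CO2. 5000 cells/well exposed to graded concentrations with 0.1% DMSO for 48 h at 37 °C. MTS/PMS reagent then added, 3 h at 37 °C, formazan read at 490 nm. Quadruplicate data normalized and fitted to dose–response curves for IC50 (Mean ± S.D.).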

RAW264.7 = experiment: Cytotoxicity against mouse RAW264.7 cells after 48 hrs by MTT assay; type: cell-based; conditions: RAW264.7, 48 h
In short: (§2)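 Cells kept in RPMI1640 with 10% heat-inactivated FBS, 2 mM L-glutamine, 1 mM pyruvate, pen-strep, 37 °C, 5% CO2. 3000 cells/well seeded 24 h, then exposed to graded concentrations (DMSO ≤0.1% final) for 48 h. Then 0.5 mg/mL MTT 3 h at 37 °C, DMSO solubilization, absorbance 570 nm. Quadruplicate data fitted to dose–response curves for IC50.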

[3] = Selectivity index, ratio of IC50 for mouse RAW264.7 cells to IC50 for Trypanosoma brucei brucei Lister 427; type: toxicity; conditions: read-out: Ratio IC50
In short: (§3)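 Ratio of mammalian MTT IC50 (48 h) to T. brucei MTS IC50 (48 h), both from quadruplicate dose–response fits.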

[4] = tested on: Trypanosoma brucei brucei; experiment: Inhibition of tubulin polymerization in Trypanosoma brucei brucei Lister 427 assessed as decrease in polymerized tubulin after 12 hrs by Western blot analysis; in short: as §1
HEK293 = experiment: Cytotoxicity against HEK293 cells after 48 hrs by MTT assay; type: cell-based; conditions: Homo sapiens, HEK293, 48 h; in short: as §2
[5] = 1-Octanol/DDH2O partition coefficient, log P of the compound incubated for 48 hrs under stirring condition measured by UV-Vis spectrophotometric method; type: physicochemical; conditions: for logP: octanol/water, 48 h
In short: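 Slow-stir shake method (OECD-based, modified): compound dissolved in water-saturated 1-octanol, centrifuged 5000 rpm 5 min, supernatant mixed with equal volume octanol-saturated water, stirred at room temperature 48 h. Phases separated by centrifugation; octanol-phase UV absorbance read before and after. Log P = log[Ax/(A0−Ax)]. Repeated three times, Mean ± SD.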

[6] = Selectivity index, ratio of IC50 for HEK293 cells to IC50 for Trypanosoma brucei brucei Lister 427; type: toxicity; conditions: human, read-out: Ratio IC50; in short: as §3

Structure (SMILES)	inhibition [1]	IC50 [2] [µM]	IC50 (RAW264.7) [µM]	selectivity ratio [3]	inhibition [4]	IC50 (HEK293) [µM]	logP [5]	selectivity ratio [6]	logP at 48 h ([5]; 1-octanol/DDH2O)
N#Cc1ccc(C(=O)Nc2ccc(NS(=O)(=O)C(F)(F)F)c(F)c2)cc1	Dose-dependent effect	2.1	> 250	> 119	Dose-dependent effect	> 250	0.998	> 119	–
Cc1cc(NC(=O)c2cc(C(F)(F)F)cc(C(F)(F)F)c2)ccc1NS(=O)(=O)C(F)(F)F	–	20.7	40.7	2	–	182	–	9	–
Cc1cc(NC(=O)c2ccc(Cl)cc2)ccc1NS(C)(=O)=O	–	> 62.5	69	< 2	–	50.3	–	< 1	–
O=C(Nc1ccc(NS(=O)(=O)C(F)(F)F)c(Cl)c1)c1cccc(C(F)(F)F)c1	–	> 62.5	55.8	< 1	–	210	–	< 4	–
CS(=O)(=O)Nc1ccc(NC(=O)c2ccc(Cl)cc2)cc1F	–	> 62.5	22.2	< 1	–	216	–	< 4	–
Cc1cc(NC(=O)c2cc(C(F)(F)F)cc(C(F)(F)F)c2)ccc1NS(C)(=O)=O	Dose-dependent effect	2.93	> 250	> 85	Dose-dependent effect	163	1.957	56	–
CS(=O)(=O)Nc1ccc(NC(=O)c2ccc(Cl)c([N+](=O)[O-])c2)cc1Cl	–	> 62.5	43.6	< 1	–	204	–	< 4	–
Cc1cc(NC(=O)c2ccc(C#N)cc2)ccc1NS(C)(=O)=O	–	> 62.5	171	< 3	–	43.5	–	< 1	–
CCS(=O)(=O)Nc1ccc(NC(=O)c2cc(C(F)(F)F)cc(C(F)(F)F)c2)cc1F	–	8.78	> 250	> 28	–	> 250	–	> 28	–
CCS(=O)(=O)Nc1ccc(NC(=O)c2cccc(C(F)(F)F)c2)cc1F	–	33.9	119	4	–	94.8	–	3	–
COc1cc(NC(=O)c2cccc(C(F)(F)F)c2)ccc1NS(=O)(=O)C(F)(F)F	–	43	75.2	2	–	> 250	–	> 6	–
CS(=O)(=O)Nc1ccc(NC(=O)c2cc(C(F)(F)F)cc(C(F)(F)F)c2)cc1Cl	–	10.1	69.5	7	–	185	–	18	–
CCS(=O)(=O)Nc1ccc(NC(=O)c2cc(C(F)(F)F)cc(C(F)(F)F)c2)cc1C	–	12.5	124	10	–	126	–	10	–
O=C(Nc1ccc(NS(=O)(=O)C(F)(F)F)c(Cl)c1)c1cc(C(F)(F)F)cc(C(F)(F)F)c1	–	47.4	136	3	–	> 250	–	> 5	–
O=C(Nc1ccc(NS(=O)(=O)C(F)(F)F)c(Cl)c1)c1ccc(Cl)cc1	–	> 62.5	47.1	< 1	–	191	–	< 4	–
CN(c1ccc(NC(=O)c2ccc(C#N)cc2)cc1OCc1ccc(C(F)(F)F)cc1)S(=O)(=O)Cc1ccccc1	–	–	–	–	–	–	–	–	2.9
CCS(=O)(=O)Nc1ccc(NC(=O)c2ccc(Cl)c([N+](=O)[O-])c2)cc1C	–	19.4	141	7	–	144	–	7	–
O=C(Nc1ccc(NS(=O)(=O)C(F)(F)F)c(F)c1)c1ccc(Cl)cc1	–	> 62.5	8.27	< 1	–	79	–	< 2	–
O=C(Nc1ccc(NS(=O)(=O)C(F)(F)F)c(F)c1)c1cc(C(F)(F)F)cc(C(F)(F)F)c1	–	9.39	112	12	–	164	–	17	–
O=C(Nc1ccc(NS(=O)(=O)C(F)(F)F)c(F)c1)c1cccc(C(F)(F)F)c1	–	47.4	34.4	1	–	152	–	3	–
CCS(=O)(=O)Nc1ccc(NC(=O)c2ccc(C#N)cc2)cc1Cl	–	38	226	6	–	> 250	–	> 7	–
O=C(Nc1ccc(NS(=O)(=O)C(F)(F)F)c(Cl)c1)c1ccc(Cl)c([N+](=O)[O-])c1	–	47.6	31.7	1	–	228	–	5	–
CCS(=O)(=O)Nc1ccc(NC(=O)c2ccc(Cl)c([N+](=O)[O-])c2)cc1Cl	–	2.21	125	57	–	63.8	–	29	–
